# Published values from different studies.
# Compare with care: the assays were run in different laboratories.
Structure (SMILES),test system,conditions,Cmax
CC[C@H](C)[C@@H]1NC(=O)[C@@](C)(NC(=O)[C@H](CCCNC(=N)N)NC(=O)[C@H](CC(C)C)NC(=O)[C@@H](NC(=O)[C@H](CCC(N)=O)NC(=O)[C@H](CC(C)C)NC(C)=O)[C@@H](C)O)CCCC=CCCC[C@@](C)(C(=O)N[C@@H](CC(C)C)C(=O)N[C@@H](Cc2ccc3ccccc3c2)C(N)=O)NC(=O)[C@H](CCCNC(=N)N)NC(=O)[C@H](CCC(N)=O)NC1=O,"male BALB/c mouse, plasma","intravenous, 5 mg/kg",41 µM
CNC(=O)c1ccccc1Nc1cc(Nc2ccc(N3CCOCC3)cc2OC)ncc1C(F)(F)F,"BALB/c mouse, plasma","oral, 150 mg/kg",~14 µM
Cc1c(C(=O)NN2CCCCC2)nc(-c2ccc(Cl)cc2Cl)n1-c1ccc(OS(=O)(=O)CCC(F)(F)F)cc1,"mouse, plasma","oral, 20 µmol/kg, single dose",1.2 µM
CC1(C)CC[C@]2(C(=O)O)CC[C@]3(C)C(=CC[C@@H]4[C@@]5(C)C[C@@H](O)[C@H](OC(=O)/C=C/c6ccc(O)cc6)C(C)(C)[C@@H]5CC[C@]43C)[C@@H]2C1 (relative stereo),"mouse, brain","intraperitoneal, 85 µmol/kg, single dose",1.75 µM
COc1ccc2nccc(N3CCc4c(cc(Cn5ccnc5)cc4-c4cn(C)nc4C(F)(F)F)C3=O)c2c1,"male CD-1 mouse, plasma","oral, 10 mg/kg",1150 ng/mL
Cn1cnc2c(F)c(Nc3ccc(Br)cc3Cl)c(C(=O)NOCCO)cc21,"nude mouse, liver","oral, 10 mg/kg, single dose, tumour-bearing",1440 ng/g
CCc1cc(OC)c2nccc(N3CCc4c(cc(Cn5ccnc5)cc4-c4cn(C)nc4C(F)(F)F)C3=O)c2c1,"male CD-1 mouse, plasma","oral, 50 mg/kg",29000 ng/mL
CNC(=O)[C@H](Cc1c[nH]cn1)NC(=O)CN(CCCc1ccccc1)CC(=O)OC,"male C57BL/6 mouse, plasma","intraperitoneal, 30 mg/kg",3800 ng/mL
CS(=O)(=O)CCNCc1ccc(-c2ccc3ncnc(Nc4ccc(OCc5cccc(F)c5)c(Cl)c4)c3c2)o1,"nude mouse, plasma","oral, 100 mg/kg, single dose",15200 ng/mL
CC(C)(C)c1ccc(O)c(CN(Cc2cc(C(C)(C)C)ccc2O)C2CCC(NC(N)=O)CC2)c1 (stereo not drawn),"male C57BL/6 mouse, plasma","intraperitoneal, 10 mg/kg, single dose",2240 ng/mL
Cc1ccc(NC(=O)c2ccc(CN3CCN(C)CC3)cc2)cc1Nc1nccc(-c2cncc(-c3oncc3C)c2)n1,"male C57BL/6 mouse, plasma","oral, 100 mg/kg/day",5060 ng/mL
CC(C)(O)c1cn(-c2ccc(-c3cc(F)c(CO)c(S(C)(=O)=O)c3)cc2F)c(C(C)(C)c2c(Cl)cccc2Cl)n1,"male C57BL/6 mouse, serum","oral, 10 mg/kg",0.71 µM
COc1nc(-c2cc(C)c(N[C@@H](C)c3cc(F)cc(F)c3)nn2)ccc1-n1cnc(C)c1,"male CD-1 mouse, plasma","oral, 5 mg/kg, single dose",1180 ng/mL
CCn1ncc2c(Nc3ccc(OC(F)(F)F)cc3)ncnc21,"male BALB/c mouse, plasma","oral, 20 mg/kg",263 ng/mL
COc1ccc([C@@]23Oc4cc(OC)cc(OC)c4[C@]2(O)[C@H](O)[C@H](C(=O)N(C)C)[C@H]3c2ccccc2)cc1,"mouse, plasma","intraperitoneal, 5 mg/kg",~4 µM
Cc1cc(Nc2ccc(S(F)(F)(F)(F)F)cc2)n2ccnc2n1,"male Swiss mouse, plasma","oral, 100 mg/kg, single dose",29 µM
CNCCN(C)c1cc(C#N)cc(CCc2cc(C)cc(N)n2)c1,"male BALB/c mouse, brain","oral, 10 mg/kg",39.3 ng/g
Cc1c(C(=O)NN2CCCCC2)nn(-c2ccc(Cl)cc2Cl)c1-c1ccc(Cl)cc1,"mouse, plasma","oral, 20 µmol/kg, single dose",1.05 µM
CC(C)(O)c1cn(-c2ccc(-c3ccc(CO)c(S(C)(=O)=O)c3)cc2)c(Cc2ccccc2Cl)n1,"male C57BL/6 mouse, serum","oral, 10 mg/kg",3.2 µM
CCOc1ccc(Cc2cc([C@@H]3O[C@H](CO)[C@@H](O)[C@H](O)[C@H]3O)ccc2Cl)cc1,"male C57BL/6 mouse, plasma","intravenous, 1 mg/kg",1170 ng/mL
C=CC(=O)N1CC2CC(n3nc(-c4ccc(C(=O)Nc5ccccn5)cc4)c4c(N)ncnc43)CC2C1 (stereo not drawn),"SCID mouse, plasma","oral, 3 mg/kg",703 ng/mL
Cc1ncsc1-c1ccc(CNC(=O)[C@@H]2C[C@@H](O)CN2C(=O)[C@@H](NC(=O)CCCCCCCCCC(=O)N2CCN(CC[C@H](NC(=O)C3(N)CCN(c4ncnc5[nH]ccc45)CC3)c3ccc(Cl)cc3)CC2)C(C)(C)C)cc1,"mouse, plasma","intraperitoneal, 75 mg/kg, single dose",10 µM
CCc1cc(C(=O)NC)c2nccc(N3CCc4c(cc(Cn5ccnc5)cc4-c4cn(C)nc4C(F)(F)F)C3=O)c2c1,"male CD-1 mouse, plasma","oral, 50 mg/kg",25100 ng/mL
COc1ccc2nc(-c3ccccn3)c(N(C)c3ccc(F)cc3)n2c1,"male CD-1 mouse, plasma","oral, 50 mg/kg, fasted",1440 ng/mL
COc1nc(-c2cc(C)c(N[C@@H](C)c3ccc(F)cc3)nn2)ccc1-n1cnc(C)c1,"male CD-1 mouse, plasma","oral, 5 mg/kg, single dose",1530 ng/mL
O=S(=O)(c1ccc(-c2ccc3nccc(Nc4ccncn4)c3c2)cc1)N1CCOCC1,"female BALB/c mouse, plasma","intraperitoneal, 10 mg/kg",4460 ng/mL
Cc1nc2ccc(F)cc2n1-c1nc(N)c(F)c(Nc2ccc(C(F)(F)F)cc2)n1,"nude mouse, plasma","oral, 10 mg/kg",1160 ng/mL
COc1nc(-c2cc(C)c(N[C@@H](C)c3c(F)cc(F)cc3F)nn2)ccc1-n1cnc(C)c1,"male CD-1 mouse, plasma","intravenous, 1 mg/kg, single dose",858 ng/mL
OC[C@H]1O[C@@H](c2ccc(Cl)c(Cc3ccc(O[C@H]4CCOC4)cc3)c2)[C@H](O)[C@@H](O)[C@@H]1O,"CD-1 mouse, plasma","oral, 10 mg/kg",2460 ng/mL
NS(=O)(=O)c1ccc(-c2cc(Nc3ccc(OC(F)(F)F)cc3)ncn2)cc1,"male BALB/c mouse, plasma","oral, 20 mg/kg",2000 ng/mL
CN1CCC[C@H](CN2c3ccccc3Sc3ccccc32)C1.Cl,"mouse, plasma","intraperitoneal, 32 mg/kg, single dose",1560 ng/mL
CNC(=O)c1cc(Oc2ccc(NC(=O)Nc3ccc(Cl)c(C(F)(F)F)c3)c(F)c2)cc[n+]1[O-],"mouse, plasma","oral, 10 mg/kg, single dose",360 ng/mL
COc1cc(C(=O)N2CCC(N3CCN(C)CC3)CC2)ccc1Nc1ncc2c(n1)N(C)c1ccccc1C(=O)N2C,"mouse, plasma","oral, 10 mg/kg",1620 ng/mL
Nc1nc(-c2ccccc2)nc2[nH]nc(Nc3ccc(C(F)(F)F)cc3)c12,"mouse, plasma","oral, 100 mg/kg",1250 ng/mL
Cc1ccc2cncc(N3CCc4c(cc(Cn5ccnc5)cc4-c4cn(C)nc4C(F)(F)F)C3=O)c2c1,"male CD-1 mouse, plasma","oral, 50 mg/kg",6580 ng/mL
CSc1cc(Oc2ccnc3[nH]c(=O)cnc23)ccc1NC(=O)Nc1cc(C(C)(C)C)nn1-c1ccccc1,"BALB/c mouse, plasma","oral, 10 mg/kg",54.2 µM
NC(=O)c1cccc(-c2c[nH]c3ncnc(N4CCOCC4)c23)c1,"female C57BL/6 mouse, plasma","intraperitoneal, 10 mg/kg",11 µM
COc1ccc2c3c1O[C@H]1C[C@@H](OC(=O)c4ccccc4)C=C[C@@]31CCN(C)C2,"mouse, brain","intravenous, 3 mg/kg",4810 ng/g
CCc1ccc(Cc2cc([C@@H]3O[C@H](CO)[C@@H](O)[C@H](O)[C@H]3O)cc3c2CCC3)cc1,"male C57BL/6 mouse, plasma","intravenous, 1 mg/kg",1300 ng/mL
COc1ccc(C(O)COc2ccc(-c3csc(-c4ccc(OCC(O)c5ccc(OC)c(OC)c5)cc4)n3)cc2)cc1OC (stereo not drawn),"C57BL/6 mouse, plasma","oral, 10 mg/kg",1760 ng/mL
CN1C(=O)c2ccccc2[S@+]([O-])c2ccc(C(=O)NCCc3cccs3)cc21,"male C57BL/6 mouse, brain","intraperitoneal, 30 mg/kg, single dose",1720 ng/g
Cc1nc(-c2cnc(NC(C)C)n(C)c2=O)ccc1Oc1ccnc(-c2cnn(C)c2)c1,"female mouse, plasma","oral, 30 mg/kg, single dose",9350 ng/mL
CNC(=O)c1cc(Oc2ccc(NC(=O)Nc3ccc(Cl)c(C(F)(F)F)c3)c(F)c2)ccn1,"male mouse, plasma","oral, 10 mg/kg, single dose",3300 ng/mL
Cc1c2c(n(-c3ccc(Cl)cc3Cl)c1-c1ccc(OS(=O)(=O)CCC(F)(F)F)cc1)CCN(N1CCCCC1)C2=O,"mouse, plasma","oral, 6 µmol/kg, single dose",0.48 µM
COc1cc(OC)c2nccc(N3CCc4c(cc(Cn5ccnc5)cc4-c4cn(C)nc4C(F)(F)F)C3=O)c2c1,"male CD-1 mouse, plasma","oral, 50 mg/kg",19700 ng/mL
CC(=O)O[C@H]1C(=O)[C@@]2(C)[C@H]([C@H](OC(=O)c3ccccc3)[C@]3(O)C[C@H](OC(=O)[C@H](O)[C@@H](NC(=O)c4ccccc4)c4ccccc4)C(C)=C1C3(C)C)[C@]1(OC(C)=O)CO[C@@H]1C[C@@H]2O,"SCID mouse, plasma","intraperitoneal, 10 mg/kg, single dose",2100 ng/mL
COc1cc2c(Nc3ccc(Cl)c(Cl)c3F)ncnc2cc1OC[C@@H]1C[C@@H]2CN(C)C[C@@H]2C1,"FVB mouse, plasma","oral, 70 mg/kg, single dose",3780 ng/mL
COC(=O)CN(CCCc1ccccc1)CC(=O)N[C@@H](Cc1c[nH]cn1)c1nc(C)no1,"male C57BL/6 mouse, plasma","intraperitoneal, 30 mg/kg",1000 ng/mL
